From ChEMBL document CHEMBL3351896, “Small Molecule that Reverses Dexamethasone Resistance in T-cell Acute Lymphoblastic Leukemia (T-ALL)” (ACS Med Chem Lett, 2014)
pEC50: −log10 of the molar value. The source made the active and inactive calls. The calls are words filed in the database; no cut-off is given here.

How the values were obtained:
Format in all cases: functional, cell-based
[1] = Growth inhibition of human CUTLL1 cells in presence of 1 uM dexamethasone after 48 hrs by alamar blue assay; settings: CUTLL1, 48 h
Summary of the method: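 CUTLL1 cells given compound alone or with dexamethasone 1 μM. Growth inhibition measured by alamar blue after 48 h.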

CUTLL1 [2] = assay: Growth inhibition of human CUTLL1 cells at 50 uM in presence of deferoxamine after 48 hrs by alamar blue assay
CUTLL1 [3] = assay: Growth inhibition of human CUTLL1 cells at 50 uM in presence of camptothecin after 48 hrs by alamar blue assay
CUTLL1 [4] = assay: Growth inhibition of human CUTLL1 cells at 50 uM in presence of erastin after 48 hrs by alamar blue assay
CUTLL1 [5] = assay: Growth inhibition of human CUTLL1 cells at 50 uM in presence of MG262 after 48 hrs by alamar blue assay
CUTLL1 [6] = assay: Growth inhibition of human CUTLL1 cells at 50 uM in presence of taxol after 48 hrs by alamar blue assay
CUTLL1 [7] = assay: Growth inhibition of human CUTLL1 cells with low GR expression levels at 50 uM after 48 hrs by alamar blue assay
Summary of the method: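 Human CUTLL1 T-ALL cells engineered to express high (overexpressed) or low (knockdown) glucocorticoid receptor levels. Exposed to compound alone or with 1 μM dexamethasone. Alamar blue growth inhibition read after 48 h.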

CUTLL1 [8] = assay: Increase in GR expression in human CUTLL1 cells at 25 to 50 uM in presence of 1 uM dexamethasone after 24 hrs by Western blotting method
Summary of the method: (§1)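 CUTLL1 cells exposed to compound (25 or 50 μM) alone, with 1 μM dexamethasone, or with dexamethasone plus 1 μM RU486, for 6 or 24 h. GR measured as protein by Western blot and as transcript by RT-qPCR.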

CUTLL1 [9] = assay: Increase in GR expression in human CUTLL1 cells at < 25 uM after 24 hrs by Western blotting method
CUTLL1 [10] = assay: Increase in GR expression in human CUTLL1 cells at 25 to 50 uM in presence of 1 uM dexamethasone and 1 uM […] and glucocorticoid receptor antagonist RU486 after 24 hrs by Western blotting method; summary of the method: as §1
CUTLL1 [11] = assay: Effect on FKBP5 gene expression in human CUTLL1 cells in presence of 1 uM dexamethasone at 30 uM after 24 hrs by microarray method
Summary of the method: (§2)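 CUTLL1 T-ALL cells exposed 24 h to vehicle (DMSO), dexamethasone alone (1 μM), test agent alone (30 μM), or dexamethasone (1 μM) plus test agent (30 μM), in triplicate. Expression profiled by microarray. Leading-edge genes from GSEA were compared between the dexamethasone-plus-agent and dexamethasone-alone groups, using glucocorticoid-regulated gene sets from ALL patients on glucocorticoid therapy.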

CUTLL1 [12] = assay: Effect on GGNBP2 gene expression in human CUTLL1 cells in presence of 1 uM dexamethasone at 30 uM after 24 hrs by microarray method; summary of the method: as §2
CUTLL1 [13] = assay: Effect on DDIT4 gene expression in human CUTLL1 cells in presence of 1 uM dexamethasone at 30 uM after 24 hrs by microarray method; summary of the method: as §2
CUTLL1 [14] = assay: Effect on PFAS gene expression in human CUTLL1 cells in presence of 1 uM dexamethasone at 30 uM after 24 hrs by microarray method
Summary of the method: (§3)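 Human CUTLL1 T-ALL cells exposed for 24 h to vehicle (DMSO), dexamethasone alone (1 μM), test compound alone (30 μM), or dexamethasone 1 μM plus compound 30 μM, each in triplicate. Expression profiled by microarray. Glucocorticoid-regulated gene sets from ALL patients on glucocorticoid therapy scored by GSEA. Leading-edge genes compared between the combination and dexamethasone alone.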

CUTLL1 [15] = assay: Effect on SPC25 gene expression in human CUTLL1 cells in presence of 1 uM dexamethasone at 30 uM after 24 hrs by microarray method; summary of the method: as §3
CUTLL1 [16] = assay: Effect on TIFA gene expression in human CUTLL1 cells in presence of 1 uM dexamethasone at 30 uM after 24 hrs by microarray method; summary of the method: as §3
CUTLL1 [17] = assay: Effect on RAD51AP1 gene expression in human CUTLL1 cells in presence of 1 uM dexamethasone at 30 uM after 24 hrs by microarray method; summary of the method: as §3
CUTLL1 [18] = assay: Effect on DSCC1 gene expression in human CUTLL1 cells in presence of 1 uM dexamethasone at 30 uM after 24 hrs by microarray method; summary of the method: as §2
CUTLL1 [19] = assay: Effect on BCCIP gene expression in human CUTLL1 cells in presence of 1 uM dexamethasone at 30 uM after 24 hrs by microarray method; summary of the method: as §2
CUTLL1 [20] = assay: Effect on HELLS gene expression in human CUTLL1 cells in presence of 1 uM dexamethasone at 30 uM after 24 hrs by microarray method; summary of the method: as §2
CUTLL1 [21] = assay: Effect on BYSL gene expression in human CUTLL1 cells in presence of 1 uM dexamethasone at 30 uM after 24 hrs by microarray method; summary of the method: as §2
CUTLL1 [22] = assay: Effect on CHAF1A gene expression in human CUTLL1 cells in presence of 1 uM dexamethasone at 30 uM after 24 hrs by microarray method; summary of the method: as §2
CUTLL1 [23] = assay: Effect on PAICS gene expression in human CUTLL1 cells in presence of 1 uM dexamethasone at 30 uM after 24 hrs by microarray method; summary of the method: as §2
CUTLL1 [24] = assay: Effect on ALYREF gene expression in human CUTLL1 cells in presence of 1 uM dexamethasone at 30 uM after 24 hrs by microarray method; summary of the method: as §2
CUTLL1 [25] = assay: Effect on ZFP36L2 gene expression in human CUTLL1 cells in absence of 1 uM dexamethasone at 30 uM after 24 hrs by microarray method; summary of the method: as §3
CUTLL1 [26] = assay: Effect on BTG1 gene expression in human CUTLL1 cells in absence of 1 uM dexamethasone at 30 uM after 24 hrs by microarray method; summary of the method: as §2
CUTLL1 [27] = assay: Effect on BRCA1 gene expression in human CUTLL1 cells in absence of 1 uM dexamethasone at 30 uM after 24 hrs by microarray method; summary of the method: as §2
CUTLL1 [28] = assay: Effect on TIFA gene expression in human CUTLL1 cells in absence of 1 uM dexamethasone at 30 uM after 24 hrs by microarray method; summary of the method: as §3
CUTLL1 [29] = assay: Effect on RAD51AP1 gene expression in human CUTLL1 cells in absence of 1 uM dexamethasone at 30 uM after 24 hrs by microarray method; summary of the method: as §3
CUTLL1 [30] = assay: Effect on BCCIP gene expression in human CUTLL1 cells in absence of 1 uM dexamethasone at 30 uM after 24 hrs by microarray method; summary of the method: as §2
CUTLL1 [31] = assay: Effect on PCNA gene expression in human CUTLL1 cells in absence of 1 uM dexamethasone at 30 uM after 24 hrs by microarray method; summary of the method: as §2
CUTLL1 [32] = assay: Effect on CHAF1A gene expression in human CUTLL1 cells in absence of 1 uM dexamethasone at 30 uM after 24 hrs by microarray method; summary of the method: as §2
CUTLL1 [33] = assay: Effect on RANBP1 gene expression in human CUTLL1 cells in absence of 1 uM dexamethasone at 30 uM after 24 hrs by microarray method; summary of the method: as §3
CUTLL1 [34] = assay: Effect on CDC45 gene expression in human CUTLL1 cells in absence of 1 uM dexamethasone at 30 uM after 24 hrs by microarray method; summary of the method: as §2

With `Nc1ncc(-c2ccncc2)c(C2CC2)n1` the pEC50 [1] was 4.55, the “growth inhibition (GI)” value (CUTLL1 [2]) was “inactive” and the “growth inhibition (GI)” value (CUTLL1 [3]) was “inactive”. For the same compound, the “growth inhibition (GI)” value (CUTLL1 [4]) was “inactive”, the “growth inhibition (GI)” value (CUTLL1 [5]) was “inactive” and the “growth inhibition (GI)” value (CUTLL1 [6]) was “inactive”. The “growth inhibition (GI)” value (CUTLL1 [7]) was “inactive”, the Activity (CUTLL1 [8]) was “Active” and the Activity (CUTLL1 [9]) was “inactive”. For the same compound, the Activity (CUTLL1 [10]) was “inactive”, the Activity (CUTLL1 [11]) was “Active” and the Activity (CUTLL1 [12]) was “Active”. The Activity (CUTLL1 [13]) was “Active”, the Activity (CUTLL1 [14]) was “Active” and the Activity (CUTLL1 [15]) was “Active”. The Activity (CUTLL1 [16]) was “Active”, the Activity (CUTLL1 [17]) was “Active” and the Activity (CUTLL1 [18]) was “Active”. The Activity (CUTLL1 [19]) was “Active”, the Activity (CUTLL1 [20]) was “Active” and the Activity (CUTLL1 [21]) was “Active”. For the same compound, the Activity (CUTLL1 [22]) was “Active”, the Activity (CUTLL1 [23]) was “Active” and the Activity (CUTLL1 [24]) was “Active”. For the same compound, the Activity (CUTLL1 [25]) was “inactive”, the Activity (CUTLL1 [26]) was “inactive” and the Activity (CUTLL1 [27]) was “inactive”. The Activity (CUTLL1 [28]) was “inactive”, the Activity (CUTLL1 [29]) was “inactive” and the Activity (CUTLL1 [30]) was “inactive”. For the same compound, the Activity (CUTLL1 [31]) was “inactive”, the Activity (CUTLL1 [32]) was “inactive” and the Activity (CUTLL1 [33]) was “inactive”. The Activity (CUTLL1 [34]) was “inactive”.
